Screening data from PubChem.
NPY-Y2 antag = blocks the human neuropeptide Y Y2 receptor; 140,000 compounds, 0.99% hits; NPY-Y2 expressing cells, antagonist mode; P49146; inhibition, % at 2.7 µM
EP2 mod = modulators of human EP2 prostaglandin E2 receptor; EP2-expressing cells, cAMP HTRF FRET, PGE2 co-stimulation; induction, % at 25 µM; 260,000 compounds, 0.83% hits;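 active means compounds whose cAMP rise, as percent of the full-agonist control response, exceeds 60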;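 further: rat C6 glioma line stably carrying human EP2 under a CMV promoter; the protocol text gives 20 µM as final concentration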
NPY-Y2 PAM-ag = potentiators or agonists of human neuropeptide Y receptor Y2 | P49146 | cells expressing NPY-Y2, potentiator/agonist read-out | activation, % at 3.6 µM | 220,000 compounds, 0.45% hits | AID 1359; in the data active means activation above about 27%;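 further: cells stimulated with NPY near EC25 plus isoproterenol at EC100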
NPY-Y1 antag = antagonists of human neuropeptide Y receptor Y1. P25929. HEK293-CNG Y1 cells, membrane potential fluorescence; NPY at EC95, then isoproterenol. inhibition, % at 3.6 µM. 200,000 compounds, 1% hits. AID 1040;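 active means inhibition above the campaign mean inhibition of all tested compounds plus 3 SD, cut at about 20% in these data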
Target sequence (P25929 whole entry, looked up): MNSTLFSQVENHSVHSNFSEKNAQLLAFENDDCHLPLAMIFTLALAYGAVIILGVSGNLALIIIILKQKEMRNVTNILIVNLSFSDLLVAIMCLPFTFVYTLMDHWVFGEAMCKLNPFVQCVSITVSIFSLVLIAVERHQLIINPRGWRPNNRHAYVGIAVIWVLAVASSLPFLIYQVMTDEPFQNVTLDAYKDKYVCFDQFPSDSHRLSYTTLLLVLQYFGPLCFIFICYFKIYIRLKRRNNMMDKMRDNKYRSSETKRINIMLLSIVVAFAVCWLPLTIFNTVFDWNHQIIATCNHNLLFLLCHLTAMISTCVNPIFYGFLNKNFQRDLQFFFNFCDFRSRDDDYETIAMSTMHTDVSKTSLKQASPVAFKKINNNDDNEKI
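Material: Y1- and CNG-channel-expressing HEK293 cells / Probe or stimulus: NPY 25 nM then isoproterenol 1 µM plus Ro 20-1724 25 µM / Doses: 3.6 µM single dose, DMSO 0.4% / Schedule: compound incubation 1 h at room temperature, readout 45 min post-stimulation / Signal: membrane potential fluorescence / Benchmarks: isoproterenol-only wells as full block versus NPY-plus-isoproterenol wells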
EP2 antag = EP2 receptor (human) inhibition | P43116 | C6 glioma cells expressing human EP2, cAMP TR-FRET; cells stimulated with saturating PGE2 | inhibition, % at 25 µM | 260,000 compounds, 0.52% hits | AID 1422;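 active means percent inhibition above 40 after rounding to a whole number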;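 further: rat C6 glioma host cells with rolipram phosphodiesterase inhibitor present; the protocol text gives 20 µM as final concentration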
NPY1 pot ag = human NPY-Y1 potentiation or agonism, primary screen; NPY-Y1 expressing cells, potentiator/agonist activation; activation, % at 3.6 µM; 220,000 compounds, 0.37% hits; in the data active means activation above about 33%, passing the limit was not always enough;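 further: cells stimulated with NPY at EC10 then isoproterenol at EC100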
NPY1 antag conf = human NPY-Y1 antagonism, confirmation. inhibition, % at 3.6 µM. 1,200 compounds, 21% hits. shares compounds with NPY-Y1 antag. HEK293-CNG NPY-Y1, membrane potential fluorescence, cAMP; NPY challenge against isoproterenol-raised cAMP; in the data active means inhibition above about 20%
NPY2 antag ctr = human NPY-Y2 antagonism in NPY-Y1 counter-screen. shares compounds with NPY-Y1 antag. HEK293 NPY-Y2 CNG membrane potential fluorescence; cells given NPY, then isoproterenol. inhibition, % at 3.6 µM. 1,200 compounds, 28% hits
Large screens that a line does not name were inactive (follow-up assays come after a bar, where shown). An excerpt weighted towards active compounds, which were near 2.8% of everything screened. Unless noted, no stated cut-off is given here; in the data, active means inhibition above about 17%; inactive means the rest.

COc1ccc(NC(=O)CCSc2ccc(C)cc2)cc1S(=O)(=O)Nc1ccccc1Cl	NPY-Y1 antag 25 | NPY1 antag conf inactive | NPY2 antag ctr inactive
O=S(=O)(NCc1ccc2c(c1)OCO2)c1ccc2c(c1)oc1ccccc12	NPY-Y1 antag 22 | NPY1 antag conf inactive | NPY2 antag ctr 19
COC(=O)c1ccc(C2C(Oc3ccc(OC)cc3)C(=O)N2CCc2ccc(OC)c(OC)c2)cc1 (centres undefined)	none
CCOC(=O)N1CCN(CC(O)COCc2ccccc2)CC1 (centres undefined)	none
COc1cc2c(cc1Cl)/C(=C\CCN(C)C)c1ccccc1S2	NPY-Y1 antag 29 | NPY1 antag conf inactive | NPY2 antag ctr 18
CCN1CCCC1CNC(=O)C1CCN(Cc2nc(-c3cccc(Br)c3)oc2C)CC1 (centres undefined)	NPY-Y1 antag 21 (no result: EP2 antag) | NPY1 antag conf inactive | NPY2 antag ctr inactive
Cc1cc(C)c(CN2CCN(Cc3ccc(C)o3)C(CCO)C2)c(-n2cccn2)c1 (centres undefined)	NPY-Y1 antag 29 (no result: NPY-Y2 antag) | NPY1 antag conf inactive | NPY2 antag ctr inactive
Cc1oc(-c2cccc(Cl)c2)nc1CN1CCC(C(=O)NCc2ccco2)CC1	none
Cc1ccccc1-c1nc(CN2CCC(C(=O)NCCCN3CC(C)CC(C)C3)CC2)c(C)o1 (centres undefined)	NPY-Y1 antag 23 | NPY1 antag conf inactive | NPY2 antag ctr 24
Nc1nc(Nc2cccc(Cl)c2)nc(NCc2ccco2)c1[N+](=O)[O-]	none (no result: NPY-Y2 antag, NPY-Y1 antag)
CCOc1ccccc1CN1CCN(Cc2cccc3nonc23)CC1CCO (centres undefined)	NPY-Y1 antag 29 (no result: NPY-Y2 antag) | NPY1 antag conf inactive | NPY2 antag ctr inactive
COc1ccc(C2C(Oc3ccccc3)C(=O)N2c2cc(C)ccc2C)cc1OC (centres undefined)	NPY-Y1 antag 22 (no result: EP2 antag) | NPY1 antag conf inactive | NPY2 antag ctr inactive
CCc1ccc(-c2nc(CN3CCC(C(=O)NCCc4ccc(OC)c(OC)c4)CC3)c(C)o2)cc1	NPY-Y1 antag 28 | NPY1 antag conf inactive | NPY2 antag ctr inactive
Cc1oc(-c2ccc(Cl)cc2)nc1CN1CCC(C(=O)N2CCN(Cc3ccccc3)CC2)CC1	NPY-Y1 antag 25 (no result: EP2 antag) | NPY1 antag conf 21 | NPY2 antag ctr 29
Oc1ccc(-c2[nH]ncc2-c2cnn(-c3ccccc3)c2)c(O)c1	NPY-Y1 antag 25 (no result: NPY-Y2 antag) | NPY1 antag conf inactive | NPY2 antag ctr inactive
COc1cc(Cl)cc2c1Sc1ccccc1/C2=C/CCN(C)C	none
CCCCCCC(=O)Nc1nc(C)c(-c2csc(Nc3ccc(Cl)cc3)n2)s1	NPY-Y1 antag 25 | NPY1 antag conf inactive | NPY2 antag ctr inactive
COc1ccc(NC(=O)CSc2nnc(-c3ccco3)c(-c3ccco3)n2)cc1	none (no result: NPY-Y2 antag, NPY-Y2 PAM-ag, NPY-Y1 antag, NPY1 pot ag)
Cc1ccc(NC(=O)c2c(C)cc(C)cc2C)nc1	none (no result: NPY-Y2 antag, NPY-Y2 PAM-ag, NPY-Y1 antag, NPY1 pot ag)
CC(C)CN(CC(C)C)C(=O)c1cccc(S(=O)(=O)N2CCc3ccccc32)c1	NPY-Y1 antag 29 (no result: NPY-Y2 antag) | NPY1 antag conf inactive | NPY2 antag ctr inactive
COC(=O)CN1C(=S)N(c2ccc(F)cc2)C(=O)C1CC(=O)Nc1ccc(F)cc1 (centres undefined)	none (no result: NPY-Y2 antag, NPY-Y1 antag)
COc1ccccc1NC(=O)c1sc(NC(=O)CCc2ccccc2)c(C#N)c1C	none (no result: NPY-Y2 antag, NPY-Y2 PAM-ag, NPY-Y1 antag, NPY1 pot ag)
COc1ccc([C@H]2CCNC[C@@H]2O)cc1	none (no result: NPY-Y2 antag, NPY-Y2 PAM-ag, NPY-Y1 antag, NPY1 pot ag)
C#CCn1c(=NC(=O)c2ccc(S(=O)(=O)N3CCCc4ccccc43)cc2)sc2cc(S(N)(=O)=O)ccc21	NPY-Y1 antag 24 | NPY1 antag conf inactive | NPY2 antag ctr 31
CN1CCC(Oc2ccccc2Sc2ccc(C(F)(F)F)cc2)CC1	NPY-Y1 antag 30 | NPY1 antag conf inactive | NPY2 antag ctr inactive
